Assay outcomes from PubChem BioAssay.
An excerpt weighted towards active compounds, which were near 9.5% of everything screened.
mHtt clearance = clearance of mutant huntingtin inclusions, primary screen, imaging, HeLa Exon1htt(103Q)mCFP, confocal imaging; aggregate imaging; zero = plate's median compound well; inhibition, % at 1.5 µM; actives 0.42% (n = 47,000);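 active means inhibition of aggregate fluorescence above about 70%, also judged a hit by eye on the cell image, limit read from the data, passing the limit was not always enough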;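 further: cells exposed to compound for three days before fixation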
D1 mod = D1 CRE-luciferase signal change, two-sided – cell-based, HEK293 D1, dopamine EC30, D1 allosteric modulator project, primary screen | D(1A) dopamine receptor (Homo sapiens), P21728 | B-score at 10 µM | actives 5.9% (n = 58,000) | dopamine EC30 potentiation; actives deviate in either direction;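 active means luminescence count or its row- and column-corrected plate score outside the 99.7% band of the plate's sample wells, on either side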
HEK293 NFkB inh = inhibitors of PMA/ionomycin-induced NF-kB reporter, primary screen, antigen receptor NF-kB inhibitor project, cell-based, HEK-293 luciferase reporter, luminescence | HEK-293 NF-kB luciferase reporter | inhibition, % at 3 µM | actives 0.21% (n = 62,000);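 active means inhibition above the mean of all tested compounds plus 3 SD, cut at about 40% in these data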;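 further: 0% = stimulated DMSO wells and 100% = 10 µM reference inhibitor 5653914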
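Material: HEK-293 cells with stable firefly luciferase reporter driven by four HIV NF-kB elements / Also added: PMA plus ionomycin mix as NF-kB-activating stimulus / Compound dosing: 3 µM once, 0.30% DMSO / Times: 1 h pretreatment, 16 h stimulation, 37 °C / Signal: luminescence / Evaluation: per-plate % inhibition versus controls / Benchmarks: DMSO and 10 µM reference inhibitor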
M1 antagonist = antagonists of rat M1 muscarinic receptor. actives 3.4% (n = 64,000). AID 628, 2007. CHO-M1 cells, Fluo-4 calcium, ACh EC80 antagonist mode; active compounds read low. B-score at 10 µM;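 active means calcium fluorescence response, raw or row-and-column corrected B-score, differing from the plate sample mean either way at a set confidence level, mostly lower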
Target sequence (P08482 whole entry, looked up): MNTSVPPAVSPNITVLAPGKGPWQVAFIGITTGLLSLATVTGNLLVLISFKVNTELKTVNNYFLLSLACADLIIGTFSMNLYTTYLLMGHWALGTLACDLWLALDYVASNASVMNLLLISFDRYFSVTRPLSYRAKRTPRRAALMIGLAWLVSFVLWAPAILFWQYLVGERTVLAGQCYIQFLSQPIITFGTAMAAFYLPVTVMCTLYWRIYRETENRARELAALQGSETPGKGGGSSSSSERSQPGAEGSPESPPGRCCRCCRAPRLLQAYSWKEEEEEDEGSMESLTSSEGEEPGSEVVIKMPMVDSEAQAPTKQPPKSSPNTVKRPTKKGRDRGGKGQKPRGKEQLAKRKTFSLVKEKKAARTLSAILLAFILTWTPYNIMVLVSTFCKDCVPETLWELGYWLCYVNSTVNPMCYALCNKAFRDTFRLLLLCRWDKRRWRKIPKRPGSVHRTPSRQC
M1 ag = M1 muscarinic receptor agonists, primary screen, CHO-M1 cells, Fluo-4 calcium, agonist mode; Fluo-4 calcium fluorescence; active compounds read high; B-score at 10 µM; Muscarinic acetylcholine receptor M1; actives 3% (n = 64,000);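 active means fluorescence rise, raw or as B-score row- and column-corrected plate score, outside the 99.7% band of its plate's samples, either direction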
Jurkat tox 60K = cytotoxicity toward Jurkat T cells, primary screen, cytotoxicity control, cell-based, Jurkat E6.1, 60K MLSMR library; Jurkat E6.1 viability, ATP luminescence, 48 h; inhibition, % at 4 µM; actives 1.2% (n = 56,000); AID 463, 2006;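 active means inhibition above the mean inhibition of all tested compounds plus 3 SD, cut at about 28% in these data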
* = called active by the depositor; ? = inconclusive; / = no result shown.

SMILES	mHtt clearance	D1 mod	HEK293 NFkB inh	M1 antagonist	M1 ag	Jurkat tox 60K
Cc1ccc(CNc2ccc3c(c2)OCO3)cc1	-155	-5*	11	0.03	2.1	9
CCOC(=O)N1CCN(CC(O)c2ccc3cc[nH]c3c2)CC1 (centres undefined)	?	-0.8	4	0.0042	-1.5	-3
Cc1cccc(C2CC(c3ccc(Cl)cc3)Nc3nc(N)nn32)c1 (centres undefined)	-28	2	-4	-0.079	-2.3	-1
COc1ccc(C)cc1NC(=O)C1CCN(S(=O)(=O)c2cccc3cccnc23)CC1	/	1.3	-2	-0.21	-0.011	-2
CCOC(=O)CC(=O)CSc1ccc2nnc(-c3ccccc3)n2n1	37	1	23	-0.29	-0.96	-4
CN1CCN(S(=O)(=O)c2ccc(Sc3nnc(-c4cccs4)n3-c3ccccc3)nc2)CC1	-9	-4.1*	9	-0.1	2.2	6
C=CCn1c(SCc2nc(N)nc(N(C)C)n2)nnc1-c1cccnc1	/	-6*	14	-0.29	0.93	4
Cc1noc(C)c1COc1cccc(C(=O)OCC(=O)N2CC(=O)Nc3ccccc32)c1	/	-0.48	-4	-0.2	0.97	84*
O=C(CN1C(=O)NC2NC(=O)NC21)NC1CCCCC1 (centres undefined)	/	0.4	-4	0.58	0.47	-1
Cc1cccc2cc(CN(Cc3ccccc3)C(=O)N3CCOCC3)c3nnnn3c12	-4	/	/	/	/	/
CC(C)CCn1c(SCCN2CCOCC2)nc2c1c(=O)[nH]c(=O)n2C	-18	2.2	25	0.01	-0.093	-3
CCOCC(=O)N1CCCC(C(=O)OCC)C1 (centres undefined)	/	0.52	7	0.99	0.42	-1
Cc1cccc(-n2ncc3c(NCc4cccnc4)ncnc32)c1	/	-5.1*	-6	-0.25	-0.29	4
FC(F)(F)c1nc2nncn2c2c1CCCCC2	/	-0.35	17	-0.0017	-0.074	7
N=c1c2c(n(Cc3ccc(Cl)cc3)c3c1CCC3)CCC2	-64	-3.5	22	-0.99	-0.55	88*
O=C(CC1Nc2ccccc2NC1=O)NC1CCCCC1 (centres undefined)	/	-0.031	-12	0.36	-1.2	-2
O=C(NCc1ccccc1)C1COc2ccccc2O1 (centres undefined)	13	/	/	/	/	/
O=C(Cc1ccccc1)NCc1nc2ccccc2[nH]1	88*	0.39	5	-0.53	-0.52	-1
COc1ccc(NC(=O)c2cc(-c3ccc(C)o3)nc3ccccc23)cc1OC	9	-4.7*	8	-0.28	0.87	15
Cc1sc2nc(SCC(=O)c3cc(C)n(CC4CCCO4)c3C)n(C(C)C)c(=O)c2c1C (centres undefined)	2	-2.3*	12	-1.4	0.3	2
CN(c1ccccc1C(=O)O)S(C)(=O)=O	/	-1	6	0.25	0.054	-2
CCc1ccccc1NC(=O)Cn1nnc(-c2cccnc2)n1	40	0.63	1	0.21	-0.63	-10
CCN(Cc1ccccc1)S(=O)(=O)c1ccc(C(=O)Nc2nnc(C3CC3)o2)cc1	/	-0.07	3	0.53	0.18	101*
CCn1c(=O)cc(SCC(=O)N2CCOCC2)c2ccccc21	-186	-0.6	23	-1.1	-0.61	/
CC(C)C(=O)Nc1ccc(C(=O)NCc2cccnc2)cc1	-15	-0.32	12	0.099	0.064	82*
SMILES	mHtt clearance	D1 mod	HEK293 NFkB inh	M1 antagonist	M1 ag	Jurkat tox 60K
O=C(c1ccco1)N1CCN(C(c2cccs2)c2nnnn2C2CCCCC2)CC1 (centres undefined)	-17	-0.43	-9	-0.4	0.085	-4
CCOC(=O)c1oc2ccccc2c1CN1CCN(c2ccccc2)CC1	-34	-0.32	-1	0.87	0.11	5
CCOC(=O)/C=C/S(=O)(=O)c1ccc(NC(C)=O)cc1	26	-2.2	13	1.9*	-0.79	52*
O=C(NCc1ccccc1)c1cnc2n(c1=O)CCS2	51	-3.5*	11	0.36	-0.21	2
CCC(=O)N1CCN(c2ccc(Cl)cc2NC(=O)Cc2ccccc2)CC1	11	-0.061	10	0.71	0.019	0
O=C(CSc1nnc(CN2CCCCCC2=O)n1-c1ccccn1)NCC(F)(F)F	/	-3.3*	19	0.024	-0.2	-3
